Test results published in ChEMBL document CHEMBL1649289, “Paradoxical growth of Candida dubliniensis does not preclude in vivo response to echinocandin therapy” (2009).
Converted amounts (≈) assume the structure as drawn.

Assays:
Type in all cases: functional
Candida dubliniensis [1] = assay: Antifungal activity against Candida dubliniensis 9453 after 24 hrs; settings: Candida dubliniensis, 9453, 24 h
How it was run: (§1)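 CLSI M27-A3 broth microdilution. Yeast inoculum was adjusted with a hemocytometer. MIC was read at 24 h or 48 h as the lowest concentration giving 50% growth inhibition.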

Candida dubliniensis [2] = assay: Antifungal activity against Candida dubliniensis 9453 after 48 hrs; settings: Candida dubliniensis, 9453, 48 h; how it was run: as §1
Candida dubliniensis [3] = assay: Antifungal activity against Candida dubliniensis 9456 after 24 hrs; settings: Candida dubliniensis, 9456, 24 h; how it was run: as §1
Candida dubliniensis [4] = assay: Antifungal activity against Candida dubliniensis 9456 after 48 hrs; settings: Candida dubliniensis, 9456, 48 h; how it was run: as §1
Candida dubliniensis [5] = assay: Antifungal activity against Candida dubliniensis 10031 after 24 hrs; settings: Candida dubliniensis, 10031, 24 h; how it was run: as §1
Candida dubliniensis [6] = assay: Antifungal activity against Candida dubliniensis 10031 after 48 hrs; settings: Candida dubliniensis, 10031, 48 h; how it was run: as §1
Candida dubliniensis [7] = assay: Antifungal activity against Candida dubliniensis 10032 after 24 hrs; settings: Candida dubliniensis, 10032, 24 h; how it was run: as §1
Candida dubliniensis [8] = assay: Antifungal activity against Candida dubliniensis 10032 after 48 hrs; settings: Candida dubliniensis, 10032, 48 h; how it was run: as §1
Candida dubliniensis [9] = assay: Antifungal activity against Candida dubliniensis 10033 after 24 hrs; settings: Candida dubliniensis, 10033, 24 h; how it was run: as §1
Candida dubliniensis [10] = assay: Antifungal activity against Candida dubliniensis 10033 after 48 hrs; settings: Candida dubliniensis, 10033, 48 h; how it was run: as §1
Candida dubliniensis [11] = assay: Antifungal activity against Candida dubliniensis 10034 after 24 hrs; settings: Candida dubliniensis, 10034, 24 h; how it was run: as §1
Candida dubliniensis [12] = assay: Antifungal activity against Candida dubliniensis 10034 after 48 hrs; settings: Candida dubliniensis, 10034, 48 h; how it was run: as §1
Candida dubliniensis [13] = assay: Antifungal activity against Candida dubliniensis 10035 after 24 hrs; settings: Candida dubliniensis, 10035, 24 h; how it was run: as §1
Candida dubliniensis [14] = assay: Antifungal activity against Candida dubliniensis 10035 after 48 hrs; settings: Candida dubliniensis, 10035, 48 h; how it was run: as §1
Candida dubliniensis [15] = assay: Antifungal activity against Candida dubliniensis 9453 by hemocytometry
How it was run: (§2)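 Minimal fungicidal concentration from the broth dilution test, defined as the lowest drug level giving ≥99.9% reduction in CFU/ml. Inocula were adjusted by hemocytometer.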

Candida dubliniensis [16] = assay: Antifungal activity against Candida dubliniensis 9456 by hemocytometry; how it was run: as §2
Candida dubliniensis [17] = assay: Antifungal activity against Candida dubliniensis 10031 by hemocytometry; how it was run: as §2
Candida dubliniensis [18] = assay: Antifungal activity against Candida dubliniensis 10032 by hemocytometry; how it was run: as §2
Candida dubliniensis [19] = assay: Antifungal activity against Candida dubliniensis 10033 by hemocytometry; how it was run: as §2
Candida dubliniensis [20] = assay: Antifungal activity against Candida dubliniensis 10034 by hemocytometry; how it was run: as §2
Candida dubliniensis [21] = assay: Antifungal activity against Candida dubliniensis 10035 by hemocytometry; how it was run: as §2
Candida dubliniensis [22] = assay: Antifungal activity against Candida dubliniensis 9453 assessed as compound concentration at which paradoxical growth of observed after 24 hrs
How it was run: (§3)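 In the same broth dilution (CLSI M27-A3) tests, read at 24 or 48 h, this is the range of drug concentrations over which paradoxical growth appeared. It was not set when growth occurred across the whole tested range (trailing).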

Candida dubliniensis [23] = assay: Antifungal activity against Candida dubliniensis 9456 assessed as compound concentration at which paradoxical growth of observed after 24 hrs; how it was run: as §3
Candida dubliniensis [24] = assay: Antifungal activity against Candida dubliniensis 10031 assessed as compound concentration at which paradoxical growth of observed after 24 hrs; how it was run: as §3
Candida dubliniensis [25] = assay: Antifungal activity against Candida dubliniensis 10033 assessed as compound concentration at which paradoxical growth of observed after 24 hrs; how it was run: as §3
Candida dubliniensis [26] = assay: Antifungal activity against Candida dubliniensis 10034 assessed as compound concentration at which paradoxical growth of observed after 24 hrs; how it was run: as §3
Candida dubliniensis [27] = assay: Antifungal activity against Candida dubliniensis FMR 10032 infected in immunosuppressed OF1 mouse assessed as fungal count in kidney at 1 mg/kg/day, iv […]
How it was run: (§4)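 Male OF1 mice, 10 per group, were immunosuppressed on infection day with cyclophosphamide 200 mg/kg i.p. plus 5-fluorouracil 150 mg/kg i.v., then challenged i.v. with 1.5 × 10^5 CFU. Drug was given at 1 mg/kg i.v. once daily for 5 days, starting 24 h after challenge. One day after treatment ended, kidney and spleen homogenates were plated in 10-fold dilutions on Sabouraud agar (35°C, 3 days) and mean log10 CFU was reported.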

Candida dubliniensis [28] = assay: Antifungal activity against Candida dubliniensis FMR 10034 infected in OF1 mouse assessed as fungal count in spleen at 1 mg/kg/day, iv […]
How it was run: (§5)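 Immunocompetent male OF1 mice, 10 per group, were challenged i.v. with 1.5 × 10^7 CFU. Drug was given i.v. once daily at 1 or 10 mg/kg for 3 days, starting 24 h post-challenge; controls were untreated. Mice were killed 1 day after the last dose. Kidneys and spleen were homogenized in saline, serial 10-fold dilutions were plated on Sabouraud agar at 35°C for 3 days, and mean log10 CFU was reported.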

Candida dubliniensis [29] = assay: Antifungal activity against Candida dubliniensis 10033 assessed as compound concentration at which paradoxical growth of observed after 48 hrs
How it was run: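 Broth dilution susceptibility testing of yeasts per CLSI reference method M27-A3, with inocula adjusted by hemocytometer count. Wells were read at 24 and 48 h. The paradoxical growth range is the span of drug concentrations (μg/ml) over which growth reappeared above the inhibitory concentration. Where growth occurred across the entire concentration range (trailing), no range was determined.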

Candida dubliniensis [30] = assay: Antifungal activity against Candida dubliniensis 10034 assessed as compound concentration at which paradoxical growth of observed after 48 hrs; how it was run: as §3
Candida dubliniensis [31] = assay: Antifungal activity against Candida dubliniensis 10035 assessed as compound concentration at which paradoxical growth of observed after 48 hrs; how it was run: as §3
Candida dubliniensis [32] = assay: Antifungal activity against Candida dubliniensis FMR 10032 infected in OF1 mouse assessed as fungal count in kidney at 10 mg/kg/day, iv […]; how it was run: as §5
Candida dubliniensis [33] = assay: Antifungal activity against Candida dubliniensis FMR 10032 infected in OF1 mouse assessed as fungal count in kidney at 1 mg/kg/day, iv […]; how it was run: as §5
Candida dubliniensis [34] = assay: Antifungal activity against Candida dubliniensis FMR 10032 infected in OF1 mouse assessed as fungal count in spleen at 10 mg/kg/day, iv […]; how it was run: as §5
Candida dubliniensis [35] = assay: Antifungal activity against Candida dubliniensis FMR 10032 infected in OF1 mouse assessed as fungal count in spleen at 1 mg/kg/day, iv […]; how it was run: as §5
Candida dubliniensis [36] = assay: Antifungal activity against Candida dubliniensis FMR 10034 infected in OF1 mouse assessed as fungal count in kidney at 10 mg/kg/day, iv […]; how it was run: as §5
Candida dubliniensis [37] = assay: Antifungal activity against Candida dubliniensis FMR 10034 infected in OF1 mouse assessed as fungal count in kidney at 1 mg/kg/day, iv […]; how it was run: as §5
Candida dubliniensis [38] = assay: Antifungal activity against Candida dubliniensis FMR 10034 infected in OF1 mouse assessed as fungal count in spleen at 10 mg/kg/day, iv […]; how it was run: as §5
Candida dubliniensis [39] = assay: Antifungal activity against Candida dubliniensis FMR 10032 infected in immunosuppressed OF1 mouse assessed as fungal count in spleen at 1 mg/kg/day, iv […]; how it was run: as §4
Candida dubliniensis [40] = assay: Antifungal activity against Candida dubliniensis FMR 10034 infected in immunosuppressed OF1 mouse assessed as fungal count in kidney at 1 mg/kg/day, iv […]; how it was run: as §4
Candida dubliniensis [41] = assay: Antifungal activity against Candida dubliniensis FMR 10034 infected in immunosuppressed OF1 mouse assessed as fungal count in spleen at 1 mg/kg/day, iv […]; how it was run: as §4

CC[C@H](C)C[C@H](C)CCCCCCCCC(=O)N[C@H]1C[C@@H](O)[C@@H](NCCN)NC(=O)[C@@H]2[C@@H](O)CCN2C(=O)[C@H]([C@H](O)CCN)NC(=O)[C@H]([C@H](O)[C@@H](O)c2ccc(O)cc2)NC(=O)[C@@H]2C[C@@H](O)CN2C(=O)[C@H]([C@@H](C)O)NC1=O [CASPOFUNGIN]
MIC50 (Candida dubliniensis [1]): 0.25 µg/mL (≈ 0.229 µM) | MIC50 (Candida dubliniensis [2]): 0.25 µg/mL (≈ 0.229 µM) | MIC50 (Candida dubliniensis [3]): 0.25 µg/mL (≈ 0.229 µM) | MIC50 (Candida dubliniensis [4]): 0.25 µg/mL (≈ 0.229 µM) | MIC50 (Candida dubliniensis [5]): 0.125 µg/mL (≈ 0.114 µM) | MIC50 (Candida dubliniensis [6]): 0.25 µg/mL (≈ 0.229 µM) | MIC50 (Candida dubliniensis [7]): 0.06 µg/mL (≈ 0.0549 µM) | MIC50 (Candida dubliniensis [8]): 0.06 µg/mL (≈ 0.0549 µM) | MIC50 (Candida dubliniensis [9]): 0.25 µg/mL (≈ 0.229 µM) | MIC50 (Candida dubliniensis [10]): 0.25 µg/mL (≈ 0.229 µM) | MIC50 (Candida dubliniensis [11]): 0.125 µg/mL (≈ 0.114 µM) | MIC50 (Candida dubliniensis [12]): 0.25 µg/mL (≈ 0.229 µM) | MIC50 (Candida dubliniensis [13]): 0.06 µg/mL (≈ 0.0549 µM) | MIC50 (Candida dubliniensis [14]): 0.06 µg/mL (≈ 0.0549 µM) | MFC (Candida dubliniensis [15]): > 16 µg/mL | MFC (Candida dubliniensis [16]): > 16 µg/mL | MFC (Candida dubliniensis [17]): > 16 µg/mL | MFC (Candida dubliniensis [18]): 4 µg/mL (≈ 3.66 µM) | MFC (Candida dubliniensis [19]): > 16 µg/mL | MFC (Candida dubliniensis [20]): > 16 µg/mL | MFC (Candida dubliniensis [21]): 0.5 µg/mL (≈ 0.457 µM) | Activity (Candida dubliniensis [22]): 8 µg/mL | Activity (Candida dubliniensis [23]): 8 µg/mL | Activity (Candida dubliniensis [24]): 8 µg/mL | Activity (Candida dubliniensis [25]): 8 µg/mL | Activity (Candida dubliniensis [26]): 16 µg/mL | log10cfu (Candida dubliniensis [27]): 1.77 | log10cfu (Candida dubliniensis [28]): 4.21 | Activity (Candida dubliniensis [29]): 2 µg/mL | Activity (Candida dubliniensis [30]): 1 µg/mL | Activity (Candida dubliniensis [31]): 8 µg/mL | log10cfu (Candida dubliniensis [32]): 3.08 | log10cfu (Candida dubliniensis [33]): 3.41 | log10cfu (Candida dubliniensis [34]): 3.38 | log10cfu (Candida dubliniensis [35]): 3.56 | log10cfu (Candida dubliniensis [36]): 4.09 | log10cfu (Candida dubliniensis [37]): 4.5 | log10cfu (Candida dubliniensis [38]): 3.89 | log10cfu (Candida dubliniensis [39]): 1.26 | log10cfu (Candida dubliniensis [40]): 3.39 | log10cfu (Candida dubliniensis [41]): 2.08
